According to ChEMBL document CHEMBL3351561, “Discovery of 9-(1-anilinoethyl)-2-morpholino-4-oxo-pyrido[1,2-a]pyrimidine-7-carboxamides as PI3Kβ/δ inhibitors for the treatment of PTEN-deficient tumours” (Bioorg Med Chem Lett, 2014):
Values after ≈ are worked out from the molar mass of the structure shown.

Experiments:
[1] = Solubility of the compound in phosphate buffer at pH 7.4; type: physicochemical
In short: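 Solubility was measured from solid material in phosphate buffer at pH 7.4.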

[2] = target: T1, Phosphatidylinositol 4,5-bisphosphate 3-kinase catalytic subunit beta isoform (Homo sapiens, UniProt P42338); test: Inhibition of PI3Kbeta in human MAD-MB-468 cells assessed as inhibition of Ser473 Akt phosphorylation by cellular potency assay
[3] = Intrinsic clearance in human hepatocytes measured per 10^6 cells; type: ADME, cell-based, Hepatocyte; conditions: read-out: CLH
In short: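 Intrinsic clearance was measured in human hepatocytes and is expressed in µL/min/10^6 cells.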

[4] = Buffer/octanol partition coefficient, log D of the compound at pH 7.4 by shake flask method; type: physicochemical
In short: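 LogD at pH 7.4 was measured by shake-flask with a buffer/octanol volume ratio of 100:1.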

[5] = Apparent permeability from apical (pH 6.5) to […] of human Caco2 cells; type: ADME, cell-based; conditions: Caco-2, pH 6.5
Homo sapiens [6] = organism: Homo sapiens; test: Ratio of IC50 for PI3Kalpha human BT474 cells to IC50 PI3Kbeta in human […] cells
[7] = target: T1, Phosphatidylinositol 4,5-bisphosphate 3-kinase catalytic subunit beta isoform; test: Inhibition of human recombinant PI3Kbeta assessed as depletion of ATP substrate by Ultra Glo luciferase assay
In short: (§1)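 Enzyme IC50s are reported as the geometric mean of 3 or more values.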

[8] = target: Phosphatidylinositol 4,5-bisphosphate 3-kinase catalytic subunit gamma isoform (Homo sapiens, UniProt P48736); test: Inhibition of human recombinant PI3Kgamma assessed as depletion of ATP substrate by Ultra Glo luciferase assay; in short: as §1
Mus musculus [9] = test: Inhibition of Akt phosphorylation in SCID mouse xenografted with PTEN-null human PC3 cells at 50 mg/kg, po measured after 4 hrs; type: functional; conditions: PC-3, 4 h
In short: (§2)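 SCID mice carrying PTEN-null PC3 prostate xenografts received a single oral dose as a suspension (50, 100 or 200 mg/kg).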

[10] = Bioavailability in mouse plasma at 5 umol/kg, iv and 30 umol/kg, po; type: ADME, organism-based
In short: (§3)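 […] mice were dosed at 5 µmol/kg i.v. and 30 µmol/kg p.o. Clearance is given in mL/min/kg and oral bioavailability in %.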

[11] = target: T2, Phosphatidylinositol 4,5-bisphosphate 3-kinase catalytic subunit alpha isoform (Homo sapiens, UniProt P42336); test: Inhibition of human recombinant PI3Kalpha assessed as depletion of ATP substrate by Ultra Glo luciferase assay; in short: as §1
[12] = Fraction unbound in mouse plasma; type: ADME, cell-free
In short: (§4)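 Protein binding was measured in nude mouse plasma and in human plasma and is expressed as fraction unbound (%).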

[13] = Total plasma concentration in SCID mouse xenografted with PTEN-null human PC3 cells at 50 mg/kg, po measured after 30 mins; type: ADME, organism-based, PC-3; set-up: dose 50 mg/kg, route oral
In short: (§5)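 Total plasma concentration was measured in SCID mice carrying PC3 xenografts after a single oral dose given as a suspension (50, 100 or 200 mg/kg). Samples were taken at 0.5 to 8 h.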

[14] = target: T2, Phosphatidylinositol 4,5-bisphosphate 3-kinase catalytic subunit alpha isoform; test: Inhibition of PI3Kalpha in human BT474 cells assessed as inhibition of […] Akt phosphorylation after 2 hrs by fluorescence assay; type: cell-based, BT-474
In short: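 BT474 cells were seeded in DMEM with 10% FCS and 1% glutamine and left to adhere overnight, then treated with compound in DMSO for 2 h at 37 °C and 5% CO2. Cells were lysed with a phosphatase/protease-inhibitor buffer. Lysate was captured on anti-total-Akt plates, probed with anti-phospho-Akt Thr308 and an HRP secondary, and read by fluorescence (ex 325/em 420 nm). Values are the geometric mean of ≥2 determinations.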

[15] = Fraction unbound in human plasma; type: ADME, cell-free; in short: as §4
[16] = target: T3, Phosphatidylinositol 4,5-bisphosphate 3-kinase catalytic subunit delta isoform (Homo sapiens, UniProt O00329); test: Inhibition of human recombinant PI3Kdelta assessed as depletion of ATP substrate by Ultra Glo luciferase assay; in short: as §1
T3 sequence (O00329 whole entry): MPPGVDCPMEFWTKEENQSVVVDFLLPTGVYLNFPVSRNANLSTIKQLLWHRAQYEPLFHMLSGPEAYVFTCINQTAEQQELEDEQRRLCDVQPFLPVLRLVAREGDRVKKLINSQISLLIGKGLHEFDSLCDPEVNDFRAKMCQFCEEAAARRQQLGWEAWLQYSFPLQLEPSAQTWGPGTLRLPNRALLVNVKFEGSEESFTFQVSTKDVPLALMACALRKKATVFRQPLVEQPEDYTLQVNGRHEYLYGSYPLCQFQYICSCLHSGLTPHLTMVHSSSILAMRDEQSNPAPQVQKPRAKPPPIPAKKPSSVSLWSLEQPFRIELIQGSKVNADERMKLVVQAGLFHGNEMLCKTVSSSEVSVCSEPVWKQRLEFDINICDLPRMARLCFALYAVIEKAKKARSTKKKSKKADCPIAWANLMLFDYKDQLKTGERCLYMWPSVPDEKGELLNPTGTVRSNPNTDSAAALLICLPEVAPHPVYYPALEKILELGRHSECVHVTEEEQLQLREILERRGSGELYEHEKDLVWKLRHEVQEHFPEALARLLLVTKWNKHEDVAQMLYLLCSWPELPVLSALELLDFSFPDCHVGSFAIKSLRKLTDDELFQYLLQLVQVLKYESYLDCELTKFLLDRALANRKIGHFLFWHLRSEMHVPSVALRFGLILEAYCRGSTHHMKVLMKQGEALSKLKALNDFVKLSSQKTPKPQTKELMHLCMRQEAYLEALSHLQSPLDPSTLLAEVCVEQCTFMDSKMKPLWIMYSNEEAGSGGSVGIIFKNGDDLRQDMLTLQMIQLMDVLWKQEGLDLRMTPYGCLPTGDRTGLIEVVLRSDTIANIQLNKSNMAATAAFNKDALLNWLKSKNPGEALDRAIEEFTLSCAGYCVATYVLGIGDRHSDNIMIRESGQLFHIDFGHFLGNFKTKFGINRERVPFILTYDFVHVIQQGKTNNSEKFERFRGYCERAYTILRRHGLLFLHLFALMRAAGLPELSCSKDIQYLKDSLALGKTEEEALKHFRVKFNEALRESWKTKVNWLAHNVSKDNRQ

[17] = Ratio of total plasma concentration in PTEN-null human PC3 cells xenografted in SCID mouse at 50 mg/kg, po single dose at 4 hrs to IC50 for PI3Kbeta in human […] cells; set-up: species or system PC-3
In short: (§6)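 SCID mice bearing PTEN-null PC3 prostate tumour xenografts got a single oral dose given as a suspension. Total plasma concentration was measured at the sampled time points (0.5, 4 or 8 h). The value is the […] cover over the PI3Kβ cellular IC50, which comes from inhibition of Ser473 Akt phosphorylation in PTEN-null MDA-MB-468 breast adenocarcinoma cells.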

[18] = Clearance in mouse plasma at 5 umol/kg, iv and 30 umol/kg, po; type: ADME, organism-based; in short: as §3
[19] = Total plasma concentration in SCID mouse xenografted with PTEN-null human PC3 cells at 50 mg/kg, po measured after 4 hrs; type: ADME, organism-based, PC-3; set-up: dose 50 mg/kg, route oral; in short: as §5
Mus musculus [20] = test: Inhibition of Akt phosphorylation in SCID mouse xenografted with PTEN-null human PC3 cells at 50 mg/kg, po measured after 30 mins; type: functional; conditions: PC-3, 0.5 h; in short: as §2
[21] = Ratio of total plasma concentration in PTEN-null human PC3 cells xenografted in SCID mouse at 50 mg/kg, po single dose at 0.5 hrs to IC50 for PI3Kbeta in human […] cells; set-up: species or system PC-3; in short: as §6
Homo sapiens [22] = organism: Homo sapiens; test: Ratio of IC50 for human recombinant PI3Kgamma to IC50 human recombinant PI3Kbeta
In short: (§7)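 Ratio is taken from enzyme IC50 values, each the geometric mean of 3 or more determinations. In the PI3Kβ enzyme assay, functional enzyme concentration was measured experimentally. The tight-binding limit, half that concentration, is 10 nM, so β IC50 values near that floor set a cap on the ratio.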

Homo sapiens [23] = organism: Homo sapiens; test: Ratio of IC50 for human recombinant PI3Kalpha to IC50 human recombinant PI3Kbeta; in short: as §7

T1 sequence (P42338 whole entry, canonical isoform): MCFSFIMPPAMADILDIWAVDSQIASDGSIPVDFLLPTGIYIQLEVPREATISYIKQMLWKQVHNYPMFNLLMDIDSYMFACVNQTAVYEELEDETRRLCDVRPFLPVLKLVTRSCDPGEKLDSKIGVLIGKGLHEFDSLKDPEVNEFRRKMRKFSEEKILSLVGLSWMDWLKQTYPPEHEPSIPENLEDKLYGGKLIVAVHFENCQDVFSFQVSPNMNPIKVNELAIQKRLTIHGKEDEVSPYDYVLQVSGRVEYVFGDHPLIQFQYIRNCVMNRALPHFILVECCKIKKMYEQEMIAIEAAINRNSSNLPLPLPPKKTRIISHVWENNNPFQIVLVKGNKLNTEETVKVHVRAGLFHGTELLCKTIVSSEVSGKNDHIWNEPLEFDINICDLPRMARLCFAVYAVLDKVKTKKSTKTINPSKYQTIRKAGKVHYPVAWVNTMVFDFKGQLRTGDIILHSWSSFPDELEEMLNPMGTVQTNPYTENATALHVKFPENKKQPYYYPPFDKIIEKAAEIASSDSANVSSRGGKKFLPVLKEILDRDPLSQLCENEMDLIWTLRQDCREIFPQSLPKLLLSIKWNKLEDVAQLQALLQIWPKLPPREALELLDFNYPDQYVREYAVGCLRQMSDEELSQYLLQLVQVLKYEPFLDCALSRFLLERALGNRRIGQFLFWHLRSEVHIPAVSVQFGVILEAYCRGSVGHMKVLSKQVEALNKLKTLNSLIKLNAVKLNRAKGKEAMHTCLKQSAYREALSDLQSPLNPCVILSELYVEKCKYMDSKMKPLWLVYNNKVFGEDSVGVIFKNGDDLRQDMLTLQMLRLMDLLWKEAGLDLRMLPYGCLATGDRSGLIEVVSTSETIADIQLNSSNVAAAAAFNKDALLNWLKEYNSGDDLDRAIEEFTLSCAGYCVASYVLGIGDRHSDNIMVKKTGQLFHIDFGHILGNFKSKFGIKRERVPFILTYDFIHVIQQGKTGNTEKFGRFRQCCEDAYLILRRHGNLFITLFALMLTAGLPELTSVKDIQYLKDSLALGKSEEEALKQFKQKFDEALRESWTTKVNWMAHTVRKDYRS
T2 sequence (P42336 whole entry, canonical isoform): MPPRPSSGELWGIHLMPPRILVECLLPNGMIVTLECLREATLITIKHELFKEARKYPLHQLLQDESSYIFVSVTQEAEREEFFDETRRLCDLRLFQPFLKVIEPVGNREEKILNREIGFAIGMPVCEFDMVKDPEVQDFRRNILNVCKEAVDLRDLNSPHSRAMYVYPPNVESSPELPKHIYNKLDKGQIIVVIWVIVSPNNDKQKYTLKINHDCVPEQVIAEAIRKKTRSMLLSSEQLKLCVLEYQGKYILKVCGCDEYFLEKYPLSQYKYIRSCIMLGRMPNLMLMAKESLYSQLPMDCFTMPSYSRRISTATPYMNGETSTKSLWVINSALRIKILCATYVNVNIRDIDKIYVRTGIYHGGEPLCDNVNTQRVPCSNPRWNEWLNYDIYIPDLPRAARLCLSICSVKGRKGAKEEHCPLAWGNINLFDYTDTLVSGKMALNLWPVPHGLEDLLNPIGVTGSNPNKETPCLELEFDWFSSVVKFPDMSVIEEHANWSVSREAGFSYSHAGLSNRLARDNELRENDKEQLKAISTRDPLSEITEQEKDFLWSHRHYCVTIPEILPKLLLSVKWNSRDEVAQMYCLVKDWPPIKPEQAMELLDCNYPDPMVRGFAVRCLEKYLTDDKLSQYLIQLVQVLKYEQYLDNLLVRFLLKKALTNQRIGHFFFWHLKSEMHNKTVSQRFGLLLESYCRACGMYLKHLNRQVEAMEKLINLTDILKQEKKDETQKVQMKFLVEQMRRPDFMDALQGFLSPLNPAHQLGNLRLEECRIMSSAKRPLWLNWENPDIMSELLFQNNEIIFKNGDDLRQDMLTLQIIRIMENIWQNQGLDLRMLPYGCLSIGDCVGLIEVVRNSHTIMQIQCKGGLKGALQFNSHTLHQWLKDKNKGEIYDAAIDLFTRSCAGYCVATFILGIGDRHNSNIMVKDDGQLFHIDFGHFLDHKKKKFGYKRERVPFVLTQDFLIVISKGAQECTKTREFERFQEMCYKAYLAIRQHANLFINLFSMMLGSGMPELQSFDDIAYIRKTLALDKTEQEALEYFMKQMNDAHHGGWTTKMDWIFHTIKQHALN
Sequence of Phosphatidylinositol 4,5-bisphosphate 3-kinase catalytic subunit gamma isoform (P48736 whole entry, canonical isoform): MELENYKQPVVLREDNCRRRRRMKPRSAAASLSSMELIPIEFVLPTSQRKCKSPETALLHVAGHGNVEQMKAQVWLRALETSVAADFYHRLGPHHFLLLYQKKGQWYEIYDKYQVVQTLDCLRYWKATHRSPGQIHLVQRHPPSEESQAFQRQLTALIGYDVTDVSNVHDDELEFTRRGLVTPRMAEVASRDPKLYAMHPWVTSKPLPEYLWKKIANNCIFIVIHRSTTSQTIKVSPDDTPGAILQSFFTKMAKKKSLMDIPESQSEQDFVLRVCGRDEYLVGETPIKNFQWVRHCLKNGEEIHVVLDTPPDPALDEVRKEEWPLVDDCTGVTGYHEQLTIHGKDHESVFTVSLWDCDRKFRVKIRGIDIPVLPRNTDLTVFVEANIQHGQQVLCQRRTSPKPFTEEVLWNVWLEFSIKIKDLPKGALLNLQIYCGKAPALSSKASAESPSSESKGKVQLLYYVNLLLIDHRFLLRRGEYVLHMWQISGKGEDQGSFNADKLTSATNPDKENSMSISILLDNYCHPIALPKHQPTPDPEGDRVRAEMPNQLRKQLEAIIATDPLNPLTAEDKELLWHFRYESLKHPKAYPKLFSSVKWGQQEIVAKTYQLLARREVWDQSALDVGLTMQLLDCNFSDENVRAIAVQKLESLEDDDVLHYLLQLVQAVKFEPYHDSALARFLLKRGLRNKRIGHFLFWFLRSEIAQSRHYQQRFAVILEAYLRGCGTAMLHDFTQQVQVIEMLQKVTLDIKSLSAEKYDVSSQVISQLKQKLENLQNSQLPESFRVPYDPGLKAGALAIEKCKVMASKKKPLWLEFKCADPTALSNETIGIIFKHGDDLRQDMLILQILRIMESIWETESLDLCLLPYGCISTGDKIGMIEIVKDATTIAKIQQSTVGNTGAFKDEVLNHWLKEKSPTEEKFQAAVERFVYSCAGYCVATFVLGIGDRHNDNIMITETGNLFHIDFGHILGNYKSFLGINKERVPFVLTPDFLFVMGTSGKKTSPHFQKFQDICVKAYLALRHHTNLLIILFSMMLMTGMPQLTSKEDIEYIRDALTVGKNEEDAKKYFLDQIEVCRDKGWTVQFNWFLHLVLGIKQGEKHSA

Compound | solubility [1] | IC50 [2] | hepatocyte CLint [3] | logD [4] | Papp A→B [5] | further results
CC(Nc1cc(F)c(F)c(F)c1)c1cc(C(=O)N(C)C)cn2c(=O)cc(N3CCOCC3)nc12 (single isomer, unassigned; (-)) | 10 µM (≈ 4.75 µg/mL) | 11 nM | 13 µL/min/1e6 cells |  |  | 
CC(Nc1cc(F)cc(F)c1F)c1cc(C(=O)N(C)C)cn2c(=O)cc(N3CCOCC3)nc12 (single isomer, unassigned; (-)) | 46 µM (≈ 21.9 µg/mL) | 25 nM | 15 µL/min/1e6 cells | 2.9 |  | 
Cc1cccc(NC(C)c2cc(C)cn3c(=O)cc(N4CCOCC4)nc23)c1 (racemic) |  | 81 nM |  |  |  | 
C[C@@H](Nc1cc(F)cc(F)c1)c1cc(C(=O)N2CCN(C)CC2)cn2c(=O)cc(N3CCOCC3)nc12 | > 1500 µM | 29 nM | 6 µL/min/1e6 cells | 2.6 | 9 ×10⁻⁶ cm/s | 
CC(Nc1cc(F)cc(Cl)c1)c1cc(C(=O)N(C)C)cn2c(=O)cc(N3CCOCC3)nc12 (single isomer, unassigned; (-)) |  | 11 nM | 19 µL/min/1e6 cells | 3.5 |  | 
Cc1cc(C(C)Nc2ccc(F)cc2)c2nc(N3CCOCC3)cc(=O)n2c1 (racemic) |  | 190 nM |  |  |  | 
CC(Nc1cc(F)cc(F)c1)c1cc(C(=O)N(C)CCO)cn2c(=O)cc(N3CCOCC3)nc12 (racemic) | 930 µM (≈ 453 µg/mL) | 8 nM | 10 µL/min/1e6 cells | 2.1 |  | 
Cc1cc(C(C)Nc2cccc(Cl)c2)c2nc(N3CCOCC3)cc(=O)n2c1 (stereo unspecified) |  | 17 nM |  |  |  | 
Cc1cc(C(C)Nc2cc(F)cc(F)c2)c2nc(N3CCOCC3)cc(=O)n2c1 (stereo unspecified) |  | 9 nM |  |  |  | 
C[C@@H](Nc1cc(F)cc(F)c1)c1cc(C(=O)N2CCOCC2)cn2c(=O)cc(N3CCOCC3)nc12 | 316 µM (≈ 158 µg/mL) | 25 nM | 6 µL/min/1e6 cells | 2.7 |  | 

Now from value to compound, other results behind:

solubility [1] | IC50 [2] | hepatocyte CLint [3] | logD [4] | Papp A→B [5] | Compound | further results
 | 74 nM |  |  |  | CC(Nc1cccc(C(F)(F)F)c1)c1cc(C(=O)NCCN(C)C)cn2c(=O)cc(N3CCOCC3)nc12 (racemic) | 
 | 2 nM |  | 2 | 0.3 ×10⁻⁶ cm/s | CC(Nc1cccc(F)c1)c1cc(C(=O)NCCN(C)C)cn2c(=O)cc(N3CCOCC3)nc12 (racemic) | 
28 µM (≈ 12.8 µg/mL) | 73 nM | 9 µL/min/1e6 cells | 2.7 |  | CC(Nc1cccc(F)c1F)c1cc(C(=O)N(C)C)cn2c(=O)cc(N3CCOCC3)nc12 (racemic) | 
 | 530 nM |  |  |  | Cc1ccc(NC(C)c2cc(C(=O)NCCN(C)C)cn3c(=O)cc(N4CCOCC4)nc23)cc1 (racemic) | 
 | 10 nM |  |  |  | CC(Nc1cccc(Cl)c1)c1cc(C(=O)NCCN(C)C)cn2c(=O)cc(N3CCOCC3)nc12 (racemic) | 
 | 4 nM |  | 2.7 | 0.9 ×10⁻⁶ cm/s | CC(Nc1cccc(Cl)c1F)c1cc(C(=O)NCCN(C)C)cn2c(=O)cc(N3CCOCC3)nc12 (single isomer, unassigned; (-)) | Ratio IC50 (Homo sapiens [6]): 240; IC50 [7]: 7 nM; IC50 [8]: 670 nM; inhibition in vivo at 50 mg/kg (Mus musculus [9]): 40%; bioavailability [10]: 39%; IC50 [11]: 92 nM; fraction unbound [12]: 0.016; concentration at 0.5 h [13]: 21 µM; IC50 [14]: 970 nM; fraction unbound [15]: 0.033; IC50 [16]: 51 nM; Ratio [17]: 48; clearance [18]: 10 mL/min/kg; concentration at 4 h [19]: 12 µM; inhibition in vivo at 50 mg/kg (Mus musculus [20]): 26%; Ratio [21]: 83
 | 23 nM |  | 1.9 | 0.8 ×10⁻⁶ cm/s | CC(Nc1ccccc1F)c1cc(C(=O)NCCN(C)C)cn2c(=O)cc(N3CCOCC3)nc12 (racemic) | 
23 µM (≈ 10.1 µg/mL) | 39 nM | 45 µL/min/1e6 cells |  | 39 ×10⁻⁶ cm/s | CC(Nc1cccc(F)c1)c1cc(C(=O)N(C)C)cn2c(=O)cc(N3CCOCC3)nc12 (racemic) | 
 | 75 nM |  |  |  | CC(Nc1ccc(Cl)cc1)c1cc(C(=O)NCCN(C)C)cn2c(=O)cc(N3CCOCC3)nc12 (racemic) | 
 | 7 nM |  |  |  | CC(Nc1ccccc1Cl)c1cc(C(=O)NCCN(C)C)cn2c(=O)cc(N3CCOCC3)nc12 (racemic) | 
 | 8 nM |  | 1.7 | 0.2 ×10⁻⁶ cm/s | CC(Nc1ccccc1)c1cc(C(=O)NCCN(C)C)cn2c(=O)cc(N3CCOCC3)nc12 (single isomer, unassigned; (-)) | IC50 [7]: 8 nM; IC50 [8]: 6900 nM; IC50 [11]: 370 nM; IC50 [14]: 2200 nM; IC50 [16]: 85 nM
 | 12 nM |  | 1.8 | 0.2 ×10⁻⁶ cm/s | CC(Nc1ccc(F)cc1)c1cc(C(=O)NCCN(C)C)cn2c(=O)cc(N3CCOCC3)nc12 (racemic) | 
 | 156 nM |  | 2.4 |  | CC(Nc1ccccc1)c1cc(C(=O)N(C)C)cn2c(=O)cc(N3CCOCC3)nc12 (single isomer, unassigned; (+)) | Ratio IC50 (Homo sapiens [6]): 60; IC50 [7]: 11 nM; IC50 [8]: 6000 nM; IC50 [11]: 560 nM; Ratio IC50 (Homo sapiens [22]): 550; IC50 [14]: 9600 nM; IC50 [16]: 110 nM; Ratio IC50 (Homo sapiens [23]): 50
